RGS4 pot: RGS4 potentiation or activation; 0.92% of 310,000 active; HEK293 M3R/inducible RGS4, carbachol calcium flux Fluo4; stronger effect = lower value; AID 463111; B-score at 10 µM;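 active means B-score of the integrated calcium signal more than 4 SD below the library mean, with starting fluorescence not abnormally high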;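 further: negative B-score means reduced calcium response which marks RGS4 activation or potentiation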
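Assay system: HEK293 FlpIn-TREx cells, stable M3R, doxycycline-inducible RGS4 / Probe or stimulus: carbachol, ECmax concentration / Times: overnight RGS4 induction, 30 min dye load 37 °C, 20 min compound RT / Signal: kinetic calcium fluorescence imaging with Fluo4-AM dye, 2 µM / Measure: Agonist-evoked peak-minus-minimum fluorescence over baseline, integrated ratio, B score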
Lipid droplet: modulators of hepatic lipid droplet formation | inhibition, % at 6.5 µM | AID 1656 | AML12 mouse hepatocytes, oleate lipid droplets, BODIPY imaging | 0.4% of 240,000 active;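 active means lipid droplet intensity inhibited by at least 50%, with more than 500 cells counted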
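Assay system: AML12 hepatocytes (mouse) / Also added: 100 µM oleic acid challenge / Times: overnight treatment with compound plus oleate / Detection: high-content imaging of BODIPY-stained droplets and DAPI nuclei / Evaluation: % inhibition of lipid droplet signal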
MrgX1 antag: blocks BAM8-22 activation of human MrgX1 receptor. 1.3% of 310,000 active. Q96LB2. MRGX1-HEK293 calcium flux, Fluo-4, BAM8-22 antagonism; stronger effect = lower value. AID 588676. B-score at 10 µM;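 active means calcium-response B-score plate-corrected more than 3 library SD below zero, starting fluorescence within 5 deviations, no agonist response on first addition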;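 further: peak minus trough fluorescence over baseline after final BAM8-22 challenge near maximal dose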
Target sequence (Q96LB2 whole entry, looked up): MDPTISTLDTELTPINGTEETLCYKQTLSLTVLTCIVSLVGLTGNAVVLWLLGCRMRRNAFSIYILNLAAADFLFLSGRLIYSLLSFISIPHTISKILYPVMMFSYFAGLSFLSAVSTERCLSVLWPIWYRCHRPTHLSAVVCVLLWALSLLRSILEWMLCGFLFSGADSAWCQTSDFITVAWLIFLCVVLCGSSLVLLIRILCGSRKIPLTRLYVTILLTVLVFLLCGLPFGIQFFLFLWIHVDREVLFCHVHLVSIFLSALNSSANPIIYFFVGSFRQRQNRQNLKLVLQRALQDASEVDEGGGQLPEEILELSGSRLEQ
MrgX1 PAM: human MrgX1 positive allosteric modulation, primary screen; MrgX1-HEK293, Fluo-4 calcium flux, FDSS; stronger effect = higher value; Q96LB2; AID 588675; B-score at 10 µM; 0.63% of 310,000 active;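 active means plate-corrected calcium response at least 3 library SD above typical, normal starting fluorescence, not activating the receptor alone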;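 further: compound read alongside a low EC10 to EC30 dose of BAM8-22 agonist; peak minus trough fluorescence over baseline measured at the second addition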
MrgX1 agonist: human MrgX1 receptor agonism, primary screen. Q96LB2. MrgX1-HEK293 cells, Fluo-4 calcium fluorescence, agonist mode; stronger effect = higher value. B-score at 10 µM. 0.44% of 310,000 active;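 active means calcium response B-score plate-corrected fluorescence ratio at least 3 library SD, with starting fluorescence B-score inside 5 SD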
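Test system: HEK293 cells stably expressing human MrgX1 receptor; Input: fifteen thousand cells per well; Dosing: compound delivered in addition one of three; Schedule: overnight seeding, then 1 h dark dye loading; Technique: Fluo-4 NW calcium fluorescence; Measure: B-scored fluorescence response ratio; Controls: positive and negative controls per plate.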
RGS4 block: human RGS4 inhibition; 0.45% of 310,000 active; HEK293 M3R/RGS4 inducible, Fluo-4 calcium flux; stronger effect = higher value; triggered by carbachol at its EC20; AID 463165; B-score at 10 µM; P49798;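 active means B-score, a plate-corrected calcium signal, over three deviations above library mean, with baseline fluorescence within five deviations of library mean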;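 further: RGS4 expression induced by doxycycline in cells with stable M3 receptor; B-score is computed from the integrated fluorescence ratio over baseline after carbachol; higher B-score means a larger calcium signal and so more RGS4 inhibition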
Target sequence (P49798 whole entry, looked up): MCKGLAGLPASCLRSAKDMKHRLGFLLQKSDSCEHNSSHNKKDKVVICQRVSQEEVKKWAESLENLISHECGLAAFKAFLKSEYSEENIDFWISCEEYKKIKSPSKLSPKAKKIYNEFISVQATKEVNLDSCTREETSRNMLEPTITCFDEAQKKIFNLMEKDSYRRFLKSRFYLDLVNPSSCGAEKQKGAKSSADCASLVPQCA
MrgX1 ant reconf: reconfirmed antagonist of human MrgX1 receptor signaling. MrgX1-HEK293, BAM8-22 calcium flux, Fluo-4; stronger effect = lower value. 19% of 2,300 active. shares compounds with MrgX1 antag. AID 602420. remaining BAM8-22 calcium response % of control (stronger effect = lower value), % at 10 µM;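 active means remaining agonist calcium response no higher than 100% minus 3 SD of agonist-only control wells, with starting fluorescence near control levels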;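 further: agonist BAM8-22 given at a near maximal EC90 to ECmax level; peak minus minimum fluorescence divided by baseline after agonist addition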
HEK293 Ca flux: MrgX1 antagonist counter-screen hit in parental HEK293 cells; 2% of 4,000 active; shares compounds with MrgX1 antag; Fluo-4 calcium fluorescence, FDSS; fluorescence ratio F(max-min)/F0 at 10 µM;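 active means duplicate-averaged calcium fluorescence ratio at least three times the standard deviation of buffer wells, a nonspecific response in parental cells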
HEK293 Ca counter: MrgX1 allosteric activator counter-screen hit in parental HEK293 cells; shares compounds with MrgX1 antag; AID 624114; parental HEK293 calcium flux, Fluo-4 fluorescence ratio; stronger effect = higher value; 0.4% of 4,000 active; fluorescence ratio F(max-min)/F0 at 10 µM;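 active means calcium fluorescence ratio, averaged over duplicates, at least 3 SD of the buffer-well ratio, meaning a nonspecific response in receptor-free cells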;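 further: untransfected parental HEK293 lacking MrgX1 used as counterscreen for MrgX1 allosteric activators; fluorescence change taken during the second addition on a kinetic imager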
HEK293 Ca cntr2: MrgX1 activator counter-screen hit in parental HEK293 cells; shares compounds with MrgX1 antag; 8.7% of 4,000 active; fluorescence ratio F(max-min)/F0 at 10 µM; AID 624115; Fluo-4 calcium fluorescence (FDSS); stronger effect = higher value;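 active means calcium fluorescence ratio at least three times the spread of buffer wells, meaning a non-specific response in parental cells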
Numbers stand for hits. An excerpt weighted towards active compounds, which were near 3.8% of everything screened.

Screening COc1ccc(S(=O)(=O)N2CCCCC2)cc1NC(=O)c1ccc2ccccc2n1 returned RGS4 pot inactive, Lipid droplet inactive, MrgX1 antag inactive, MrgX1 PAM inactive, MrgX1 agonist inactive and RGS4 block inactive.
For COc1ccc2c(c1)CCCN2C(N)=O the results were RGS4 pot inactive, Lipid droplet inactive, MrgX1 antag -4.9, MrgX1 PAM inactive, MrgX1 agonist inactive, RGS4 block inactive, MrgX1 ant reconf inactive, HEK293 Ca flux inactive, HEK293 Ca counter inactive and HEK293 Ca cntr2 inactive.
CCCCCCOC(=O)C[N+](C)(C)CCOC1CC2CCC1(C)C2(C)C (stereo not drawn) was read as RGS4 pot inactive, Lipid droplet inactive, MrgX1 antag inactive, MrgX1 PAM inactive, MrgX1 agonist inactive and RGS4 block inactive.
`Cc1cnc(CN(C)C(=O)c2ccc3oc(Cc4ccccc4)nc3c2)[nH]1` gave RGS4 pot inactive, Lipid droplet inactive, MrgX1 antag inactive, MrgX1 PAM inactive, MrgX1 agonist inactive and RGS4 block inactive.
CCOC(=O)c1sc(=NC(=O)c2ccccc2)n(C)c1C was read as RGS4 pot inactive, Lipid droplet inactive, MrgX1 antag inactive, MrgX1 PAM inactive, MrgX1 agonist inactive and RGS4 block inactive.
Screening O=[N+]([O-])c1cc(C(F)(F)F)ccc1N1CCN(S(=O)(=O)c2ccc3c(c2)CCCC3)CC1 returned RGS4 pot inactive, Lipid droplet inactive, MrgX1 antag inactive, MrgX1 PAM inactive, MrgX1 agonist inactive and RGS4 block inactive.
`Cc1ccc(NC(=O)CSc2nnnn2-c2cccnc2)c(C)c1` gave RGS4 pot inactive, Lipid droplet inactive, MrgX1 antag inactive, MrgX1 PAM inactive, MrgX1 agonist inactive and RGS4 block inactive.
Screening O=C(CCCn1c(SCc2cccc(F)c2)nc2ccccc2c1=O)NCC1CCCO1 (stereo not drawn) returned RGS4 pot inactive, Lipid droplet inactive, MrgX1 antag -5.2, MrgX1 PAM inactive, MrgX1 agonist inactive, RGS4 block inactive, MrgX1 ant reconf inactive, HEK293 Ca flux inactive, HEK293 Ca counter inactive and HEK293 Ca cntr2 inactive.
For S=C(NCc1ccncc1)Nc1ccc(Br)cc1Cl the results were RGS4 pot inactive, Lipid droplet inactive, MrgX1 antag -6.3, MrgX1 PAM inactive, MrgX1 agonist inactive, RGS4 block inactive, MrgX1 ant reconf 68%, HEK293 Ca flux inactive, HEK293 Ca counter inactive and HEK293 Ca cntr2 inactive.
For S=C(Nc1cccc2ccccc12)NC1CCCCC1 the results were RGS4 pot inactive, Lipid droplet inactive, MrgX1 antag -5.36, MrgX1 PAM inactive, MrgX1 agonist inactive, RGS4 block inactive, MrgX1 ant reconf inactive, HEK293 Ca flux inactive, HEK293 Ca counter inactive and HEK293 Ca cntr2 inactive.
Screening Cc1nn(C)c(C(=O)N/N=C/c2ccc(-c3ccccc3)cc2)c1Cl returned RGS4 pot inactive, Lipid droplet inactive, MrgX1 antag -10, MrgX1 PAM inactive, MrgX1 agonist inactive, RGS4 block inactive, MrgX1 ant reconf inactive, HEK293 Ca flux inactive, HEK293 Ca counter inactive and HEK293 Ca cntr2 inactive.

Source: PubChem (several laboratories)
